# Laboratory results taken from ChEMBL document CHEMBL4007431, “Systematic variation of the benzenesulfonamide part of the GluN2A selective NMDA receptor antagonist TCN-201” (Eur J Med Chem, 2017).
# Activity calls are given as the source filed them. No cut-off for these calls is given here.
# How the values were obtained:
# Format in all cases: cell-based
# [1] = biological target: T1, Glutamate NMDA receptor; Grin1/Grin2a (Rattus norvegicus) (UniProt P35439+Q00959); experiment: Antagonist activity at rat GluN1A/GluN2A receptor expressed in Xenopus laevis oocytes assessed as inhibition of glutamate/glycine-induced channel current at 500 nM at -70 mV holding potential by two electrode voltage clamp method relative to TCN-201
# Method in brief: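 GluN1a/GluN2A-coinjected oocytes (0.8 ng of each cRNA) under TEVC at −70 mV and room temperature, perfused with Ba2+-Ringer at pH 7.4. 10 µM (S)-glutamate and 10 µM glycine open the channel. Compound at 500 nM final (from 10 mM DMSO stock) in agonist solution. Current inhibition compared with the lead. At least five oocytes each. One-way ANOVA with Tukey post hoc test.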
# [2] = biological target: T1, Glutamate NMDA receptor; Grin1/Grin2a (Rattus norvegicus); experiment: Potency index, ratio of TCN-201 IC50 to compound IC50 for rat GluN1A/GluN2A receptor expressed in Xenopus laevis oocytes
# [3] = biological target: Glutamate NMDA receptor; Grin1/Grin2a (Rattus norvegicus, UniProt P35439+Q00959); experiment: Antagonist activity at rat GluN1A/GluN2A receptor expressed in Xenopus laevis oocytes assessed as inhibition of glutamate/glycine-induced channel current at -70 mV holding potential by two electrode voltage clamp method
# Method in brief: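 Oocytes (stage V, defolliculated) coinjected with 0.8 ng GluN1a and 0.8 ng GluN2A cRNA. TEVC at room temperature, holding −70 mV, perfusion with Ba2+-Ringer (10 HEPES, 90 NaCl, 1 KCl, 1.5 BaCl2 mmol/L, pH 7.4). Currents evoked by glutamate plus glycine. Compounds diluted from 10 mM DMSO stocks into agonist solution, 1 nM to 10 µM final. n = 5 oocytes per concentration. Logistic fit with minimum 0% and maximum 100%; x0 taken as the half-maximal inhibition.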
# [4] = biological target: Glutamate NMDA receptor; Grin1/Grin2b (Rattus norvegicus) (UniProt P35439+Q00960); experiment: Antagonist activity at rat GluN1A/GluN2B receptor expressed in Xenopus laevis oocytes assessed as inhibition of glutamate/glycine-induced channel current at 10 uM at -70 mV holding potential by two electrode voltage clamp method
# Method in brief: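 Oocytes were injected with GluN1a and GluN2B cRNA and recorded by TEVC with glutamate/glycine activation. Compounds tested at 10 µM, n = 5. One-way ANOVA with Tukey post hoc test.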
Compound,fold change (FC) [1],also measured
O=C(NNC(=O)c1ccc(CNS(=O)(=O)c2ccc([N+](=O)[O-])cc2)cc1)c1ccccc1,0.002,–
O=C(NNC(=O)c1ccc(CNS(=O)(=O)c2cccnc2)cc1)c1ccccc1,0.151,–
COc1cccc(S(=O)(=O)NCc2ccc(C(=O)NNC(=O)c3ccccc3)cc2)c1,-0.062,–
O=C(NNC(=O)c1ccc(CNS(=O)(=O)c2cccc(I)c2)cc1)c1ccccc1,1.19,–
O=C(NNC(=O)c1ccc(CNS(=O)(=O)c2ccccc2)cc1)c1ccccc1,0.351,–
Cc1cccc(S(=O)(=O)NCc2ccc(C(=O)NNC(=O)c3ccccc3)cc2)c1,0.28,–
N#Cc1cccc(S(=O)(=O)NCc2ccc(C(=O)NNC(=O)c3ccccc3)cc2)c1,0.151,–
O=C(NNC(=O)c1ccc(CNS(=O)(=O)c2ccccc2Br)cc1)c1ccccc1,0.045,–
O=C(NNC(=O)c1ccc(CNS(=O)(=O)c2cccc(F)c2)cc1)c1ccccc1,0.818,–
O=C(NNC(=O)c1ccc(CNS(=O)(=O)c2cccc([N+](=O)[O-])c2)cc1)c1ccccc1,0.161,–
O=C(NNC(=O)c1ccc(CNS(=O)(=O)c2ccccc2[N+](=O)[O-])cc1)c1ccccc1,0.397,–
O=C(O)c1ccc(S(=O)(=O)NCc2ccc(C(=O)NNC(=O)c3ccccc3)cc2)cc1,0.283,–
O=C(NNC(=O)c1ccc(CNS(=O)(=O)c2cccc(Br)c2)cc1)c1ccccc1,1.27,Ratio IC50 [2]: 2.5; IC50 [3]: 204 nM; inhibition [4]: inactive
O=C(NNC(=O)c1ccc(CNS(=O)(=O)c2ccccc2Cl)cc1)c1ccccc1,-0.092,–
O=C(NNC(=O)c1ccc(CNS(=O)(=O)c2ccc(Cl)cc2)cc1)c1ccccc1,0.279,–
O=C(NNC(=O)c1ccc(CNS(=O)(=O)c2ccccc2F)cc1)c1ccccc1,0.019,–
O=C(NNC(=O)c1ccc(CNS(=O)(=O)c2ccc(I)cc2)cc1)c1ccccc1,0.051,–
O=C(NNC(=O)c1ccc(CNS(=O)(=O)c2ccc(Br)cc2)cc1)c1ccccc1,0.315,–
O=C(NNC(=O)c1ccc(CNS(=O)(=O)c2ccc(F)cc2)cc1)c1ccccc1,0.103,–
O=C(NNC(=O)c1ccc(CNS(=O)(=O)c2cccc(Cl)c2)cc1)c1ccccc1,1.21,–
O=C(NNC(=O)c1ccc(CNS(=O)(=O)c2ccc(F)c(Cl)c2)cc1)c1ccccc1,–,IC50 [3]: 512 nM; inhibition [4]: inactive
Nc1ccc(S(=O)(=O)NCc2ccc(C(=O)NNC(=O)c3ccccc3)cc2)cc1,0.379,–
O=C(NNC(=O)c1ccc(CNS(=O)(=O)c2cccs2)cc1)c1ccccc1,0.529,–
